{"source": "ChEMBL document CHEMBL1921735", "about": "“Antibacterial optimization of 4-aminothiazolyl analogues of the natural product GE2270 A: identification of the cycloalkylcarboxylic acids” (J Med Chem, 2011)", "key": {"[1]": {"test": "Clearance in Sprague-Dawley rat at 25 mg/kg, iv bolus", "assay_type": "ADME, organism-based", "set-up": "dose 25 mg/kg, route intravenous", "conditions": "in vivo", "procedure,_shortened": "(§1)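 Male Sprague−Dawley rats (220−270 g, ~6−10 weeks) with dual jugular vein cannulae, fasted overnight and for 8 h post-dose, given iv bolus (N = 2 or 3). Blood was collected into K2EDTA tubes and plasma was obtained. Plasma was protein-precipitated with acetonitrile containing glyburide internal standard, then analysed by LC−MS/MS (C18, 0.1% formic acid water/acetonitrile gradient).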"}, "[2]": {"test": "Volume of distribution at steady state in Sprague-Dawley rat at 25 mg/kg, iv bolus", "assay_type": "ADME, organism-based", "set-up": "dose 25 mg/kg, route intravenous", "conditions": "in vivo, read-out: Vdss", "procedure,_shortened": "as §1"}, "[3]": {"test": "Volume of distribution at steady state in Sprague-Dawley rat at 1 mg/kg, iv bolus", "assay_type": "ADME, organism-based", "set-up": "dose 1 mg/kg, route intravenous", "conditions": "in vivo, read-out: Vdss", "procedure,_shortened": "as §1"}, "Rattus norvegicus [4]": {"test_system": "Rattus norvegicus", "test": "Cmax in Sprague-Dawley rat at 75 mg/kg, iv bolus", "assay_type": "ADME, organism-based", "set-up": "dose 75 mg/kg, route intravenous", "conditions": "in vivo", "procedure,_shortened": "as §1"}, "Rattus norvegicus [5]": {"test_system": "Rattus norvegicus", "test": "Dose normalized AUC in Sprague-Dawley rat at 75 mg/kg, iv bolus", "assay_type": "ADME, organism-based", "set-up": "dose 75 mg/kg, route intravenous", "conditions": "in vivo", "procedure,_shortened": "as §1"}, "[6]": {"test": "Plasma protein binding in Sprague-Dawley rat", "assay_type": "ADME, cell-free", "conditions": "read-out: PPB", "procedure,_shortened": "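Rat plasma protein binding was determined in triplicate by rapid equilibrium dialysis. Samples were quantified by LC−MS/MS after acetonitrile precipitation with glyburide internal standard.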"}, "Enterococcus faecalis [7]": {"test_system": "Enterococcus faecalis", "test": "Antibacterial activity against Enterococcus faecalis isolate NB04025 infected in CD1 mouse assessed as protection against bacterial infection administered immediately after infection measured on day 5", "assay_type": "functional", "conditions": "isolate NB04025, 120 h", "procedure,_shortened": "(§2)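 Mouse lethal systemic infection: ip injection of 1 × 10^8 cfu/mouse (10−100× minimal lethal dose), E. faecalis in 50% sterile rat fecal extract, S. aureus in 0.9% NaCl. Therapy by tail-vein bolus at several doses, six mice per group. Started immediately for E. faecalis; at 1 and 5 h post-inoculation for S. aureus.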"}, "Staphylococcus aureus [8]": {"test_system": "Staphylococcus aureus", "test": "Bacteriostatic activity against Staphylococcus aureus ATCC 01001 infected in thigh of CD1 mouse assessed as prevention of colony formation at 80 mg/kg, ip administered 2 hrs post infection measured after 24 hrs", "assay_type": "functional, organism-based", "set-up": "dose 80 mg/kg", "procedure,_shortened": "(§3)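 Female CD1 mice (21−25 g), made neutropenic with cyclophosphamide ip at 150 mg/kg (day −4) and 100 mg/kg (day −1). Left thigh infected im with 0.05 mL S. aureus ATCC 01001 (7.5 × 10^5 cfu/thigh), grown 16 h at 36 °C in cation-supplemented Mueller Hinton. Treatment given 2 h post-infection, four mice per group. At 12 or 24 h thighs were excised, homogenized in 0.9% NaCl, serially diluted and plated on blood agar for cfu.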"}, "Enterococcus faecalis [9]": {"test_system": "Enterococcus faecalis", "test": "Antibacterial activity against Enterococcus faecalis ATCC 29212 by CLSI M07-A8 method", "assay_type": "functional", "procedure,_shortened": "(§4)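 Broth microdilution MIC run per CLSI M07-A8 (2009).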"}, "[10]": {"test": "AUC in Sprague-Dawley rat at 75 mg/kg, iv bolus", "assay_type": "ADME, organism-based", "set-up": "dose 75 mg/kg, route intravenous", "conditions": "plasma", "procedure,_shortened": "as §1"}, "[11]": {"test": "AUC in Sprague-Dawley rat at 1 mg/kg, iv bolus", "assay_type": "ADME, organism-based", "set-up": "dose 1 mg/kg, route intravenous", "conditions": "plasma", "procedure,_shortened": "as §1"}, "Rattus norvegicus [12]": {"test_system": "Rattus norvegicus", "test": "Dose normalized AUC in Sprague-Dawley rat at 1 mg/kg, iv bolus", "assay_type": "ADME, organism-based", "set-up": "dose 1 mg/kg, route intravenous", "conditions": "in vivo", "procedure,_shortened": "as §1"}, "Streptococcus pyogenes": {"test_system": "Streptococcus pyogenes", "test": "Antibacterial activity against Streptococcus pyogenes ATCC BAA-595 by CLSI M07-A8 method", "assay_type": "functional", "procedure,_shortened": "as §4"}, "[13]": {"test": "Cmax in Sprague-Dawley rat at 1 mg/kg, iv bolus", "assay_type": "ADME, organism-based", "set-up": "dose 1 mg/kg, route intravenous", "conditions": "in vivo", "procedure,_shortened": "as §1"}, "[14]": {"test": "Volume of distribution at steady state in Sprague-Dawley rat at 75 mg/kg, iv bolus", "assay_type": "ADME, organism-based", "set-up": "dose 75 mg/kg, route intravenous", "conditions": "in vivo, read-out: Vdss", "procedure,_shortened": "as §1"}, "[15]": {"test": "AUC in Sprague-Dawley rat at 25 mg/kg, iv bolus", "assay_type": "ADME, organism-based", "set-up": "dose 25 mg/kg, route intravenous", "conditions": "plasma", "procedure,_shortened": "as §1"}, "Streptococcus pneumoniae": {"test_system": "Streptococcus pneumoniae", "test": "Antibacterial activity against Streptococcus pneumoniae by CLSI M07-A8 method", "assay_type": "functional, organism-based", "procedure,_shortened": "as §4"}, "Staphylococcus aureus [16]": {"test_system": "Staphylococcus aureus", "test": "Antibacterial activity against methicillin-resistant Staphylococcus aureus isolate A4.018 by CLSI M07-A8 method", "assay_type": "functional"}, "[17]": {"test": "Clearance in Sprague-Dawley rat at 1 mg/kg, iv bolus", "assay_type": "ADME, organism-based", "set-up": "dose 1 mg/kg, route intravenous", "conditions": "in vivo", "procedure,_shortened": "as §1"}, "[18]": {"test": "Clearance in Sprague-Dawley rat at 75 mg/kg, iv bolus", "assay_type": "ADME, organism-based", "set-up": "dose 75 mg/kg, route intravenous", "conditions": "in vivo", "procedure,_shortened": "as §1"}, "Enterococcus faecium": {"test_system": "Enterococcus faecium", "test": "Antibacterial activity against Enterococcus faecium 7130724 by CLSI M07-A8 method", "assay_type": "functional", "procedure,_shortened": "as §4"}, "[19]": {"test": "Chemical stability of the compound in 15% v/v NaOH, 5% PEG-300, 0.9% saline, 55% v/v water at pH 7.2 to 7.8", "assay_type": "physicochemical", "conditions": "buffer"}, "Staphylococcus aureus [20]": {"test_system": "Staphylococcus aureus", "test": "Antibacterial activity against Staphylococcus aureus ATCC 01001 infected in thigh of CD1 mouse assessed as prevention of colony formation at 80 to 320 mg/kg, ip administered 2 hrs post infection measured after 24 hrs", "assay_type": "functional, organism-based", "procedure,_shortened": "as §3"}, "[21]": {"test": "Oral bioavailability in Sprague-Dawley rat", "assay_type": "ADME, organism-based", "conditions": "in vivo"}, "Rattus norvegicus [22]": {"test_system": "Rattus norvegicus", "test": "Dose normalized AUC in Sprague-Dawley rat at 25 mg/kg, iv bolus", "assay_type": "ADME, organism-based", "set-up": "dose 25 mg/kg, route intravenous", "conditions": "in vivo", "procedure,_shortened": "as §1"}, "Staphylococcus aureus [23]": {"test_system": "Staphylococcus aureus", "test": "Bacteriostatic activity against Staphylococcus aureus ATCC 01001 infected in thigh of CD1 mouse assessed as prevention of colony formation at 40 mg/kg, ip administered 2 hrs post infection measured after 12 hrs", "assay_type": "functional, organism-based", "set-up": "dose 40 mg/kg", "procedure,_shortened": "as §3"}, "Staphylococcus aureus [24]": {"test_system": "Staphylococcus aureus", "test": "Antibacterial activity against Staphylococcus aureus ATCC 01001 infected in thigh of CD1 mouse assessed as prevention of colony formation at 80 to 320 mg/kg, ip administered 2 hrs post infection measured after 12 hrs", "assay_type": "functional, organism-based", "procedure,_shortened": "as §3"}, "Staphylococcus aureus [25]": {"test_system": "Staphylococcus aureus", "test": "Antibacterial activity against Staphylococcus aureus ATCC 49951 infected in CD1 mouse assessed as protection against bacterial infection administered 5 hrs post infection measured on day 5", "assay_type": "functional", "procedure,_shortened": "as §2"}, "[26]": {"test": "Cmax in Sprague-Dawley rat at 25 mg/kg, iv bolus", "assay_type": "ADME, organism-based", "set-up": "dose 25 mg/kg, route intravenous", "conditions": "in vivo", "procedure,_shortened": "as §1"}}, "note": "The source made the active and inactive calls. Unless noted, no cut-off for these calls is given here."}
{"smiles": "CNC(=O)C[C@@H]1NC(=O)c2csc(n2)-c2ccc(-c3nc(NC(=O)[C@H]4CC[C@H](C(=O)O)CC4)cs3)nc2-c2csc(n2)-c2csc(n2)[C@H]([C@@H](O)c2ccccc2)NC(=O)CNC(=O)c2nc(sc2COC)[C@H](C(C)C)NC(=O)c2nc1sc2C", "values": [{"measurement": "clearance", "setting": "[1]", "value": 1, "unit": "mL/min/kg"}, {"measurement": "Vd", "setting": "[2]", "value": "< 0.1", "unit": "L/kg"}, {"measurement": "Vd", "setting": "[3]", "value": "< 0.1", "unit": "L/kg"}, {"measurement": "Cmax", "setting": "Rattus norvegicus [4]", "value": "> 1000", "unit": "µM"}, {"measurement": "AUC/dose", "setting": "Rattus norvegicus [5]", "value": 38.2, "unit": "µM·h/mg/kg"}, {"measurement": "fraction unbound", "setting": "[6]", "value": "< 0.01"}, {"measurement": "ED50", "setting": "Enterococcus faecalis [7]", "value": 0.6, "unit": "mg/kg"}, {"measurement": "Activity", "setting": "Staphylococcus aureus [8]", "value": "Active"}, {"measurement": "MIC", "setting": "Enterococcus faecalis [9]", "value": 0.06, "unit": "µg/mL"}, {"measurement": "AUC", "setting": "[10]", "value": 2860, "unit": "µM·h"}, {"measurement": "AUC", "setting": "[11]", "value": 3, "unit": "µM·h"}, {"measurement": "AUC/dose", "setting": "Rattus norvegicus [12]", "value": 3, "unit": "µM·h/mg/kg"}, {"measurement": "MIC", "setting": "Streptococcus pyogenes", "value": 4, "unit": "µg/mL"}, {"measurement": "Cmax", "setting": "[13]", "value": 5, "unit": "µM"}, {"measurement": "Vd", "setting": "[14]", "value": "< 0.1", "unit": "L/kg"}, {"measurement": "AUC", "setting": "[15]", "value": 343, "unit": "µM·h"}, {"measurement": "Activity", "setting": "Streptococcus pneumoniae", "value": "Active"}, {"measurement": "MIC", "setting": "Staphylococcus aureus [16]", "value": 0.125, "unit": "µg/mL"}, {"measurement": "clearance", "setting": "[17]", "value": 6.7, "unit": "mL/min/kg"}, {"measurement": "clearance", "setting": "[18]", "value": 0.4, "unit": "mL/min/kg"}, {"measurement": "MIC", "setting": "Enterococcus faecium", "value": 0.06, "unit": "µg/mL"}, {"measurement": "Stability", "setting": "[19]", "value": "> 1", "unit": "weeks"}, {"measurement": "Activity", "setting": "Staphylococcus aureus [20]", "value": "Active"}, {"measurement": "bioavailability", "setting": "[21]", "value": "< 0.1", "unit": "%"}, {"measurement": "AUC/dose", "setting": "Rattus norvegicus [22]", "value": 13.7, "unit": "µM·h/mg/kg"}, {"measurement": "Activity", "setting": "Staphylococcus aureus [23]", "value": "Active"}, {"measurement": "Activity", "setting": "Staphylococcus aureus [24]", "value": "Active"}, {"measurement": "ED50", "setting": "Staphylococcus aureus [25]", "value": 5.2, "unit": "mg/kg"}, {"measurement": "Cmax", "setting": "[26]", "value": 320, "unit": "µM"}]}
